This passage reports IC50 and Activity results from ChEMBL document CHEMBL1144601, “Synthesis and antiproliferative properties of N3/8-disubstituted 3,8-diazabicyclo[3.2.1]octane analogues of 3,8-bis[2-(3,4,5-trimethoxyphenyl)pyridin-4-yl]methyl-piperazine” (Eur J Med Chem, 2007).

Activity calls are given as the source filed them. The calls are words filed in the database; no cut-off is given here.

In assay [1] the test system is MCF7. Kind of assay: Antiproliferative activity against human MCF7 cells by MTT assay. Type of assay: functional, cell-based. The procedure, abridged: (§1)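 Exponentially growing cells resuspended in growth medium with serial drug dilutions; viability read by MTT after 96 h at 37 °C, with untreated controls allowed at least three rounds of multiplication. IC50 is the concentration cutting proliferation by 50%, mean ± SD of three independent determinations. Haematological lines were grown in RPMI-1640 with 10% FCS and antibiotics. Solid-tumour lines were grown in their own media with 10% FCS.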
Background: Tetrazolium dyes change colour on reduction, which living cells bring about.

Assay [2] relates to MCF7. As to the kind of experiment: Cell cycle arrest in MCF7 cells by accumulation at GO/G1 phase at 10 uM after 24hrs. The class given is functional, Homo sapiens. The procedure, abridged: (§2)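 MCF-7 cells grown in DMEM with 2 mM L-glutamine and 10% heat-inactivated FBS, seeded at 5×10^5 cells/well. After 24 h they were exposed to compound at 10 µM for 24 h. Cells plus supernatant were collected, stained with Nicoletti reagent and DNA content read by flow cytometry (FL2, linear amplification). Phase distribution was modelled from the histograms.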

Assay [3] in a line: Antiproliferative activity against human CRL7065 cells by MTT assay. Type of assay: functional, cell-based. The following applies: CRL-7065. The method, boiled down: as §1
In assay [4] the test system is MCF7. As to the kind of experiment: Cell cycle arrest in MCF7 cells by accumulation at G2/M phase at 10 uM after 24 hrs. Type of assay: functional, Homo sapiens. The procedure, abridged:
as §2

Assay [5] deals with CCRF-CEM. As to the kind of experiment: Antiproliferative activity against human CCRF-CEM cells by MTT assay. The class given is functional, cell-based. The procedure, abridged: as §1
The test system of assay [6] is HepG2. Kind of assay: Antiproliferative activity against human HepG2 cells by MTT assay. Type of assay: functional, cell-based. The method, boiled down:
as §1

In assay [7] the test system is WIL2-NS. Kind of assay: Antiproliferative activity against human WIL-2NS cells by MTT assay. The class given is functional, cell-based. The method, boiled down:
as §1

Assay [8] relates to MCF7. As to the kind of experiment: Induction of apoptosis in human MCF7 cells up to 50 uM after 24 hrs by propidium iodide satining assay. The class given is functional, cell-based. The method, boiled down:
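MCF-7 cells treated at 10–50 µM for 24 h were washed in PBS. They were resuspended in 0.1% sodium citrate, 0.1% Triton X-100 and 50 µg/mL propidium iodide, then kept 30 min at 4 °C in the dark. Nuclei were read by flow cytometry on a log scale with debris gated out. The % hypodiploid nuclei is from three experiments in triplicate.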

The subject of assay [9] is SK-MES-1. Kind of assay: Antiproliferative activity against human SKMES1 cells by MTT assay. Type of assay: functional, cell-based. The method, boiled down:
as §1

The test system of assay [10] is MCF7. As to the kind of experiment: Cell cycle arrest in MCF7 cells by accumulation at S phase at 10 uM after 24 hrs. Type of assay: functional, Homo sapiens. The method, boiled down:
as §2

Assay [11] concerns CCRF-SB. As to the kind of experiment: Antiproliferative activity against human CCRF-SB cells by MTT assay. The class given is functional, cell-based. The procedure, abridged:
as §1

The subject of assay [12] is SK-MEL-28. As to the kind of experiment: Antiproliferative activity against human SK-MEL-28 cells by MTT assay. Type of assay: functional, cell-based. The method, boiled down: as §1
Assay [13] relates to DU-145. Kind of assay: Antiproliferative activity against human DU145 cells by MTT assay. The class given is functional, cell-based. The method, boiled down: as §1
Assay [14] relates to MT4. Kind of assay: Antiproliferative activity against human MT4 cells by MTT assay. Type of assay: functional, cell-based. The method, boiled down: as §1
For assay [15], the system named is MCF7. Kind of assay: Increase in p21/WAF1 expression level in MCF7 cells at 10 uM after 24 hrs. The note with it: Homo sapiens, TDE = time-dependent effect. Type of assay: functional, cell-based. The procedure, abridged: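 MCF-7 cells plated at 5×10^5 per 6-cm plate the day before were treated at 10 µM for various times. Lysates were made by freeze-thaw in Tris-HCl buffer with protease and phosphatase inhibitors. 30 µg protein was run on 10% SDS-PAGE and transferred to nitrocellulose. Blots were probed overnight at 4 °C with anti-p21 monoclonal (1:200), then a secondary antibody, and detected by ECL; three experiments.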

The IC50 is the concentration needed to halve the response being measured. A higher IC50 goes with a need for much substance. For `COc1cc(-c2cc(CN3CC4CCC(C3)N4Cc3ccnc(-c4cc(OC)c(OC)c(OC)c4)c3)ccn2)cc(OC)c1OC`, the IC50 is 5 µM in [1]; greater than 100 µM in [3]; 2 µM in assay [5]; 8 µM in assay [6]; 3 µM in assay [7]; 10 µM in assay [9]. The IC50 was 3 µM in assay [11], 4 µM in assay [12], 14 µM in assay [13] and 2 µM in assay [14]. The Activity was 87% in [2], 7.5% in assay [4], 4.6% in assay [10] and “tde” in assay [15]. Also, in assay [8], the result was inactive.
